This is an account of results in ChEMBL document CHEMBL1144446, “Synthesis and Src kinase inhibitory activity of 2-phenyl- and 2-thienyl-7-phenylaminothieno[3,2-b]pyridine-6-carbonitriles” (J Med Chem, 2005).

Data set [1] deals with Proto-oncogene tyrosine-protein kinase Src (Homo sapiens, UniProt P12931). Description: Inhibition of Src protein tyrosine kinase in LANCE format enzyme assay. Background: TR-FRET usually uses a lanthanide donor and a delayed reading to cut background.
Data set [2] can be described thus: Plasma concentration upon oral dose at 50 mg/kg in mouse after 24 hours. Type of data set: ADME, organism-based. Details: dose 50 mg/kg, route oral. Put shortly:
(§1)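 Nude mice received one oral dose of 50 mg/kg in a vehicle of 0.5% methylcellulose and 0.4% Tween 80. Plasma was sampled at 4 and 24 h and analyzed for the amount of parent compound remaining, reported in µg/mL.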

Data set [3] in a line: Plasma concentration upon oral dose at 50 mg/kg in mouse after 4 hours. Type of data set: ADME, organism-based. Details: dose 50 mg/kg, route oral. The essentials: as §1
In the next data set the test system is K562. Description: cells. The settings on record: Homo sapiens.

Sequence of Proto-oncogene tyrosine-protein kinase Src (P12931 2-536 limits assumed): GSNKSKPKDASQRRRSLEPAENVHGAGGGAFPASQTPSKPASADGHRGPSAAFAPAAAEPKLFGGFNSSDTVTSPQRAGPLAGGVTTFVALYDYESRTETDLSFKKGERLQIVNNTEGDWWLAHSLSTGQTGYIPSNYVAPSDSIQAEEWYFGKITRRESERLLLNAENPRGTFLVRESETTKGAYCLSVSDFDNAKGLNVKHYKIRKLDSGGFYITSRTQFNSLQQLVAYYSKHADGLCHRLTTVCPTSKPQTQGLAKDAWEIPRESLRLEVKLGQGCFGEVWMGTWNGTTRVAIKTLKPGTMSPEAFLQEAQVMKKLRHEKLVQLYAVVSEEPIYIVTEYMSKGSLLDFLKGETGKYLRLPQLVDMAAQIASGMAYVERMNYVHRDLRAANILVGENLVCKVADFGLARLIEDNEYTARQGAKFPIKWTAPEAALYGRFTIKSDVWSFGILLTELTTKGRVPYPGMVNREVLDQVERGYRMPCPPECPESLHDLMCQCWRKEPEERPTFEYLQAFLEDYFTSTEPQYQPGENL

Regarding `CCCCNCc1ccc(-c2cc3ncc(C#N)c(Nc4cc(OC)c(Cl)cc4Cl)c3s2)cc1`, inhibition in data set [1] was half-maximal at 11 nM (IC50). The same measure, in the same setting: the same measure for `CN1CCN(Cc2ccc(-c3cc4ncc(C#N)c(Nc5ccc(Oc6ccccc6)cc5)c4s3)cc2)CC1`: 140 nM; for `COc1cc(Nc2c(C#N)cnc3cc(-c4ccc(CCN(C)C)cc4)sc23)c(Cl)cc1Cl`: 8.8 nM. Regarding `COc1cc(Nc2c(C#N)cnc3cc(-c4csc(CN5CCN(C)CC5)c4)sc23)c(Cl)cc1Cl`, the concentration at 24 h in data set [2] was 320 ng/mL. The same molecule displayed a concentration at 4 h in data set [3] of 1000 ng/mL. Take `COc1cc(Nc2c(C#N)cnc3cc(-c4ccc(N(C)C)cc4)sc23)c(Cl)cc1Cl`: in data set [1], 110 nM corresponded to half-maximal inhibition (IC50). Still for that read-out and setting: the same measure for `COc1cc(Nc2c(C#N)cnc3cc(-c4ccc(C(=O)N(C)C)cc4)sc23)c(Cl)cc1Cl`: 23 nM. For the molecule `CCOc1cc(Nc2c(C#N)cnc3cc(-c4ccc(CN5CCN(C)CC5)cc4)sc23)c(Cl)cc1Cl`, in data set [1], the midpoint of inhibition, the IC50, lay at 980 nM. Still for that read-out and setting: the same measure for `CN(C)Cc1ccc(-c2cc3ncc(C#N)c(Nc4ccc(Cl)cc4Cl)c3s2)cc1`: 53 nM. Turning to `COc1cc(Nc2c(C#N)cnc3cc(-c4ccc(C(=O)N5CCN(C)CC5)cc4)sc23)c(Cl)cc1Cl`, the concentration at 24 h in data set [2] is 59 ng/mL. Further, in data set [1], it took 13 nM to reach half-maximal inhibition (IC50). In addition, the concentration at 4 h in data set [3] amounted to 1600 ng/mL. Take `CCN1CCN(Cc2ccc(-c3cc4ncc(C#N)c(Nc5cc(OC)c(Cl)cc5Cl)c4s3)cc2)CC1`: inhibition in data set [1] was half-maximal at 8.2 nM (IC50). `COc1cc(Nc2c(C#N)cnc3cc(-c4ccsc4CN4CCN(C)CC4)sc23)c(Cl)cc1Cl`: the IC50 (as a rule, the point on the concentration scale where inhibition reaches its midpoint) in data set [1] stood at 420 nM. `COc1cc(Nc2c(C#N)cnc3cc(-c4ccc(CN5CCNCC5)cc4)sc23)c(Cl)cc1Cl` came in with a concentration at 24 h in data set [2] of 3 ng/mL. The IC50 in data set [1] came out at 7.2 nM. The same molecule came in with a concentration at 4 h in data set [3] of 1100 ng/mL. `COc1cc(Nc2c(C#N)cnc3cc(-c4ccc(CN5CCN(C)CC5)cc4)sc23)c(Cl)cc1Cl` registered a concentration at 24 h in data set [2] of 400 ng/mL. Also, the midpoint of inhibition in the data set on K562, the IC50, lay at 32 nM. This molecule also displayed a concentration at 4 h in data set [3] of 2200 ng/mL. As for `CCOc1cc(Nc2c(C#N)cnc3cc(-c4csc(CN5CCN(C)CC5)c4)sc23)c(Cl)cc1Cl`, the concentration for half-maximal inhibition (IC50) in data set [1] came to 1300 nM. Molecule `CN1CCN(Cc2cc(-c3cc4ncc(C#N)c(Nc5ccc(Cl)cc5Cl)c4s3)cs2)CC1` came in with an IC50 in data set [1] of 67 nM. In data set [2], `COc1cc(Nc2c(C#N)cnc3cc(-c4ccc(CN(C)C)cc4)sc23)c(Cl)cc1Cl` registered a concentration at 24 h of 2 ng/mL. This molecule also came in with a 50% inhibitory concentration (IC50) in data set [1] of 9.1 nM. The molecule further gave a concentration at 4 h in data set [3] of 200 ng/mL. In data set [1], `COc1cc(Nc2c(C#N)cnc3cc(-c4ccc(CCN5CCN(C)CC5)cc4)sc23)c(Cl)cc1Cl` yielded an IC50 of 15 nM. On the same count and under the same terms, the same measure for `COc1cc(Nc2c(C#N)cnc3cc(-c4ccc(CN5CCSCC5)cc4)sc23)c(Cl)cc1Cl`: 52 nM. For the molecule `COc1cc(Nc2c(C#N)cnc3cc(-c4ccc(CN5CCN(CCO)CC5)cc4)sc23)c(Cl)cc1Cl`, the concentration at 24 h in data set [2] is 69 ng/mL. The molecule also showed an IC50 in data set [1] of 7.4 nM. In data set [3], this molecule gave a concentration at 4 h of 1700 ng/mL. In data set [1], `COc1cc(Nc2c(C#N)cnc3cc(-c4ccc(CN5CCCCC5)cc4)sc23)c(Cl)cc1Cl` registered a 50% inhibitory concentration (IC50) of 17 nM.

Consider `COc1cc(Nc2c(C#N)cnc3cc(OCCCN4CCN(C)CC4)c(OC)cc23)c(Cl)cc1Cl` [BOSUTINIB], for which the IC50 with K562 was found to be 20 nM.
